Tests used:
[1] = molecular target: T1, Proto-oncogene tyrosine-protein kinase Src (Homo sapiens, UniProt P12931); experiment: Inhibition of Src at 10 uM
Procedure, shortened: (§1)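 Wells were precoated with 20 μg/mL poly(Glu,Tyr)4:1 substrate, then given an 8 μM ATP solution (added concentration) and compound. Purified EGFR or Src in kinase buffer ran for 60 min at 37 °C, in triplicate, with 0.1% DMSO as negative control. Phosphotyrosine was detected with PY99, HRP anti-mouse IgG and o-phenylenediamine/H2O2 at A490. Inhibition % = [1 − A490/A490 control] × 100, and IC50 was taken from inhibition curves.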

[2] = molecular target: Epidermal growth factor receptor (Homo sapiens) (UniProt P00533); experiment: Inhibition of EGFR at 10 uM; procedure, shortened: as §1
[3] = molecular target: T1, Proto-oncogene tyrosine-protein kinase Src; experiment: Inhibition of Src; procedure, shortened: as §1

T1 sequence (P12931 2-536 limits assumed): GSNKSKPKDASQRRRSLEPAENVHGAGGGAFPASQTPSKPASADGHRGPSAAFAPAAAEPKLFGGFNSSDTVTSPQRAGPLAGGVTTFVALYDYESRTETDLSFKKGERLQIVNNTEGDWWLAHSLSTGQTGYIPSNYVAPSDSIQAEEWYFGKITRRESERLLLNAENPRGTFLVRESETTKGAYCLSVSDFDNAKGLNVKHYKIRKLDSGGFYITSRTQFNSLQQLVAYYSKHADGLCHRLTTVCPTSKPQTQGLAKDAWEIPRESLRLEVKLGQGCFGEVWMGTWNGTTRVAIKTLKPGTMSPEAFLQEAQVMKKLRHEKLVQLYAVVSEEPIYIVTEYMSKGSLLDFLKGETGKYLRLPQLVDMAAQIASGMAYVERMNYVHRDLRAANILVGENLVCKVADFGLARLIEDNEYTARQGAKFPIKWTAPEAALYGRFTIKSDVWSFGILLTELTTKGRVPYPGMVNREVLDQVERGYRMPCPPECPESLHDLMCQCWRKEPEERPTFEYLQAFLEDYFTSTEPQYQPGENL
Epidermal growth factor receptor (Homo sapiens), sequence (P00533 whole entry): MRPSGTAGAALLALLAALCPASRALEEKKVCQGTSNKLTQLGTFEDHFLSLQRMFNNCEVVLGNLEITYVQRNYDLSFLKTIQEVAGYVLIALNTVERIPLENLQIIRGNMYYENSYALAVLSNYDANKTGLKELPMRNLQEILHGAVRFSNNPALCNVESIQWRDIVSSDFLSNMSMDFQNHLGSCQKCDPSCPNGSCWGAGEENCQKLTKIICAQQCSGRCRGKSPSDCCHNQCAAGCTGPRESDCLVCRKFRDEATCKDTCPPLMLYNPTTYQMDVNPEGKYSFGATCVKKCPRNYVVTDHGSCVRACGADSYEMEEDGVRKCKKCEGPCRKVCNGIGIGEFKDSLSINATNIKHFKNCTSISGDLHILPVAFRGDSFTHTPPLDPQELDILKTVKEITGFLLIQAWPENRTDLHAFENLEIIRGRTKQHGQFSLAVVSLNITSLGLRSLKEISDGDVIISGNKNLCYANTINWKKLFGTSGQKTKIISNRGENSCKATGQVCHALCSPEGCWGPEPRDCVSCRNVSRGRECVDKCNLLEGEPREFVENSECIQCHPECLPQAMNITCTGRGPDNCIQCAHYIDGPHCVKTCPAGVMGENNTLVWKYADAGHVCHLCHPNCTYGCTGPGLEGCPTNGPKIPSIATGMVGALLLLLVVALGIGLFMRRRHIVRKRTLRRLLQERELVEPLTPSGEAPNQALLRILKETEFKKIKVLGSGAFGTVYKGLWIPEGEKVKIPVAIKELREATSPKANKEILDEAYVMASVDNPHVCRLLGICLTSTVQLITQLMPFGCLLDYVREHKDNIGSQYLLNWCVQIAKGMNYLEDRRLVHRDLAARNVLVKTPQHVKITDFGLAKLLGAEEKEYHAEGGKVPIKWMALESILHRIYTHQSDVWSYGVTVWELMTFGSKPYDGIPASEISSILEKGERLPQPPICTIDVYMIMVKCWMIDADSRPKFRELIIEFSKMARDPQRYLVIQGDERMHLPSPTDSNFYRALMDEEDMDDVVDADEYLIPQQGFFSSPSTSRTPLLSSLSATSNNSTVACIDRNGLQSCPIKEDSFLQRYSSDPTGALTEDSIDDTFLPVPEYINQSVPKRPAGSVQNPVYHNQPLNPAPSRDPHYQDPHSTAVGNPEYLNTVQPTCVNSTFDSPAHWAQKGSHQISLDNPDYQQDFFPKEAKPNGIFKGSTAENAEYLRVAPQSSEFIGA

| Compound | inhibition [1] | inhibition [2] | IC50 [3] |
| --- | --- | --- | --- |
| CC(C)(C)OC(=O)N[C@@H](Cc1ccccc1)C(=O)Oc1c(-c2ccc(O)c(O)c2)oc2cc(O)cc(O)c2c1=O | 40.9% | 35.9% |  |
| C[C@H](O)[C@@H](NC(=O)OC(C)(C)C)C(=O)Oc1c(-c2ccc(O)c(O)c2)oc2cc(O)cc(O)c2c1=O | 71% | 34.6% | 4.9 µM |
| O=c1c(O)c(-c2ccc(O)c(O)c2)oc2cc(O)cc(O)c12 [QUERCETIN] |  |  | 15 µM |
| CC(=O)N1CCC[C@H]1C(=O)Oc1c(-c2ccc(O)c(O)c2)oc2cc(O)cc(O)c2c1=O | 24.3% | 21% |  |
| COc1cc2ncnc(Nc3ccc(OCc4ccccc4)cc3)c2cc1OC |  | 97.2% |  |
| CC(C)[C@@H](NC(=O)OC(C)(C)C)C(=O)Oc1c(-c2ccc(O)c(O)c2)oc2cc(O)cc(O)c2c1=O | 40.7% | 22.3% |  |
| CC(C)(C)OC(=O)N1CCC[C@H]1C(=O)Oc1c(-c2ccc(O)c(O)c2)oc2cc(O)cc(O)c2c1=O | 27.7% | 19.3% |  |
| CC(C)[C@H](NC(=O)OC(C)(C)C)C(=O)Oc1c(-c2ccc(O)c(O)c2)oc2cc(O)cc(O)c2c1=O | 52.5% | 21% | 7.4 µM |
| C[C@H](NC(=O)OC(C)(C)C)C(=O)Oc1c(-c2ccc(O)c(O)c2)oc2cc(O)cc(O)c2c1=O | 51.4% | 35.9% | 6.5 µM |
| CC(C)(C)OC(=O)NCC(=O)Oc1c(-c2ccc(O)c(O)c2)oc2cc(O)cc(O)c2c1=O | 76.2% | 43.2% | 3.3 µM |
| CC(C)C[C@H](NC(=O)OC(C)(C)C)C(=O)Oc1c(-c2ccc(O)c(O)c2)oc2cc(O)cc(O)c2c1=O | 55.4% | 30.4% | 4.2 µM |
| CC(C)(C)OC(=O)N[C@@H](Cc1c[nH]c2ccccc12)C(=O)Oc1c(-c2ccc(O)c(O)c2)oc2cc(O)cc(O)c2c1=O | 44.4% | 15.6% |  |
| CC(C)C[C@@H](NC(=O)OC(C)(C)C)C(=O)Oc1c(-c2ccc(O)c(O)c2)oc2cc(O)cc(O)c2c1=O | 44.5% | 29.2% |  |
| CC(C)(C)n1nc(-c2ccc(Cl)cc2)c2c(N)ncnc21 | 99% |  |  |
| CC(C)(C)OC(=O)N[C@@H](CC(N)=O)C(=O)Oc1c(-c2ccc(O)c(O)c2)oc2cc(O)cc(O)c2c1=O | 50.8% | 23.8% | 9.9 µM |
| CC(=O)N[C@@H](CC(C)C)C(=O)Oc1c(-c2ccc(O)c(O)c2)oc2cc(O)cc(O)c2c1=O | 39% | 25.9% |  |
| C[C@@H](O)[C@H](NC(=O)OC(C)(C)C)C(=O)Oc1c(-c2ccc(O)c(O)c2)oc2cc(O)cc(O)c2c1=O | 76.1% | 36.8% | 3.5 µM |
| CC(=O)N[C@@H](Cc1ccccc1)C(=O)Oc1c(-c2ccc(O)c(O)c2)oc2cc(O)cc(O)c2c1=O | 60.5% | 20.9% | 5.9 µM |
